Bioassay records as filed in PubChem BioAssay.
In the library only some 4% were active in any assay of this set; here they are far more common.
OX1R antag-1: antagonists of human orexin 1 receptor (OX1R) | OX1R-expressing cells, FRET antagonist read-out | inhibition, % at 6.6 µM | actives 1.8% (n = 330,000) | AID 485270; in the data active = inhibition mostly above about 38%, no sharp cut-off; inactive = mostly below about 40%;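 also: 0% = agonist challenge alone and 100% = reference antagonist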
OX1R antag-2: human HCRTR1 antagonism. AID 434989. actives 0.43% (n = 330,000). O43613. inhibition, % at 5 µM. CHO/OX1R cells, Fluo-8 calcium fluorescence, orexin A;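 active = inhibition above its plate's threshold, mean inhibition of all tested compounds on the plate plus 3 SD, cut at about 37% in these data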;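 also: 0% = orexin A challenge wells and 100% = SB-334867-A antagonist wells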
TAAR1 agonist: human TAAR1 agonism; AID 624467; actives 0.99% (n = 360,000); Q96RJ0; activation, % at 3 µM; CHO RD-HGA16 TAAR1, Fluo-8 calcium fluorescence; vehicle wells 0%, saturating PEA agonist 100%;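 active = activation above the mean activation of all test compounds in the run plus 3 SD, cut at about 38% in these data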
Target sequence (Q96RJ0 whole entry, looked up): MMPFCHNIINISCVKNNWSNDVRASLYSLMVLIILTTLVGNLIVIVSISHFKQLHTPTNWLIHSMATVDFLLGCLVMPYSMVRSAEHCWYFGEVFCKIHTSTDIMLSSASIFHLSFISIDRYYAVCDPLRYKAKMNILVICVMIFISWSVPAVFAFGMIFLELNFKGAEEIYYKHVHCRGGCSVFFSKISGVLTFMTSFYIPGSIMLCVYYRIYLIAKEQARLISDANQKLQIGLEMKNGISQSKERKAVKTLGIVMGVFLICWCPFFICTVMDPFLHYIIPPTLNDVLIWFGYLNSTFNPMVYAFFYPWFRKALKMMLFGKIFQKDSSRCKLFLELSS
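Test system: RD-HGA16 (CHO) cells co-expressing Gα16 and hTAAR1 | Doses: Single dose, 3 µM | Schedule: 17-24 h seeding, 75 min 37 °C dye, 30 min RT | Evaluation: % activation from peak over basal fluorescence ratio, DMSO-to-PEA scaled | Technique: Kinetic Fluo-8 calcium fluorescence | Benchmarks: Low control DMSO, high control PEA (EC100)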
TAAR1 antagonist: human TAAR1 antagonism | AID 624466 | actives 1.5% (n = 360,000) | CHO RD-HGA16 TAAR1, Fluo-8 calcium fluorescence, antagonist | Q96RJ0 | inhibition, % at 3 µM;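 active = inhibition above a per-plate cutoff, the mean inhibition of test compounds on that plate plus 3 SD, cut at about 49% in these data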;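 also: 0% = DMSO plus EC80 beta-PEA response and 100% = DMSO alone without agonist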
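test system = CHO RD-HGA16 cells bearing hTAAR1 | replication = singlicate | controls = DMSO-only wells and EC80 β-PEA-stimulated wells | reagent = EC80 β-phenethylamine stimulus | read-out basis = percent inhibition of PEA-evoked calcium signal, max/basal emission ratio | schedule = seeding 17-24 h prior, 75-min 37 °C, 30-min RT dye loading | signal = kinetic Fluo-8 calcium fluorescence measurement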
CHO parental Ca: counter-screen: ATP calcium response change in parental CHO cells; parental CHO-K1, ATP-induced calcium, Fluo-8 fluorescence; inhibition, % at 5.6 µM; actives 0.63% (n = 330,000);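 active = inhibition above that plate's mean sample inhibition plus 3 SD, cut at about 26% in these data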;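 also: 0% = ATP-challenged DMSO wells and 100% = DMSO wells without ATP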
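Test system: untransfected parental CHO cell line; also added: ATP stimulus; dosing: 5.6 µM, single dose; signal: calcium-sensitive Fluo-8 fluorescence; measure: percent inhibition of ATP-evoked calcium rise, normalized to controls; benchmarks: low control ATP plus DMSO, high control DMSO only; replication: one well per compound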
Numbers without * were called inactive; nt = not tested or not shown.

SMILES	OX1R antag-1	OX1R antag-2	TAAR1 agonist	TAAR1 antagonist	CHO parental Ca
CCc1nnc(N/N=C\c2ccc(OC(C)=O)c(OC)c2)n1N	44*	-5	2	-9	-14
CCc1sc(-c2c(C#N)c(N)nc3c2CCCCCC3)cc1[N+](=O)[O-]	20	-38	53*	-1	-31
O=C(c1ccc(CS(=O)(=O)c2ccc(Br)cc2)o1)N1CCN(c2ccc(F)cc2)CC1	4	-16	3	52*	5
CC(CC(=O)Nc1ccc(Cl)c([N+](=O)[O-])c1)c1ccccc1 (stereo not given)	91*	66*	4	38	60*
C=Cc1ccc(Cn2nc(-c3ccc(C)cc3)ccc2=O)cc1	23	-4	1	-10	44*
O=C(Nc1ccc(Cl)cc1)Nc1cc([N+](=O)[O-])ccc1F	16	14	7	11	3
CCOc1ccc(NC(=O)Nc2cc(OCC(F)(F)F)cc(OCC(F)(F)F)c2)cc1	46	3	9	12	22
O=C(Nc1ccc(S(=O)(=O)N2CCOCC2)cc1)c1ccc(CN2CCc3ccccc3C2)cc1	47	69*	nt	nt	51*
CN(C(=O)COC(=O)c1ccccc1NCc1ccco1)c1c(N)n(Cc2ccccc2)c(=O)[nH]c1=O	64*	-10	1	-41	-18
COCCN(CC(=O)Nc1ccccc1C(F)(F)F)C(=O)/C=C/c1ccc2ccccc2n1	53*	30	5	13	-16
CC(C)(C)c1ccc(COC(=O)Nc2ccc(F)cc2)cc1	5	-5	-1	20	14
CCCCNC(=O)C1(C)CCCCN1CC(=O)c1ccc(OC)cc1 (stereo not given)	nt	nt	7	-29	nt
Cc1nn(-c2ccccc2)c(Cl)c1/C=N/NC(=O)c1ccco1	45*	-10	4	-18	-4
Cc1ccc(S(=O)(=O)Nc2cccnc2)cc1	0	-4	12	-4	-6
C=C(C)CSc1cc(C)nc2c(-c3ccccc3)c(C)nn12	13	-30	2	-42	-30
COc1ccc(-c2ccc(SCC(=O)c3cccs3)nn2)cc1	50	-17	3	26	-16
OCCN(CCO)c1ccc(C(c2ccccc2Cl)c2ccc(N(CCO)CCO)cc2Cl)c(Cl)c1	6	39	nt	nt	47*
Cc1c(N/N=C(\C#N)C(=O)c2ccc(Cl)cc2)c(=O)n(-c2ccccc2)n1C	5	16	13	9	-8
CCCCCCCCN1C(=O)[C@@H](CC(=O)N2CCC(c3ccccc3)CC2)C[C@@]2(C(=O)OC)C1=C[C@H](C1CCCC1)O[C@@H]2C	nt	nt	1	-27	nt
CCOC(=O)C1(C)CCN1C(=O)c1ccc(C(=O)OC)cc1 (stereo not given)	nt	nt	-1	-6	nt
C[C@H]1CN(C2CCCCC2)C(=O)[C@@H]1CC(=O)Nc1ccccc1	nt	nt	2	2	nt
C[C@@]12CCC[C@@](C)(C(=O)O)C1CC[C@@]13C[C@@H](NCc4ccccc4)[C@@](C)(CCC12)C3 (stereo not given in full)	4	-13	8	-4	-7
COc1cccc(-c2cnc3c(NC(C)=O)cc(-c4cc(OC)c(OC)c(OC)c4)cn23)c1	nt	nt	1	51*	nt
CCCCNC(=O)C[C@H]1C[C@@]2(C(=O)OC)C(=C[C@H](COCc3ccccc3)O[C@@H]2C)N(Cc2ccc3c(c2)OCO3)C1=O	nt	nt	0	-10	nt
C=CCCC1CN(Cc2ccc(OC)cc2)S(=O)(=O)c2c(Oc3cc(C)c(C)c(C)c3)cccc2O1 (stereo not given)	nt	nt	0	-7	nt
SMILES	OX1R antag-1	OX1R antag-2	TAAR1 agonist	TAAR1 antagonist	CHO parental Ca
CCOc1ccc(-n2c(C)cc(/C=N/NC(=O)C(N)=O)c2C)cc1	14	-29	-1	-26	-15
CC1CCN(C(=O)C(C)Sc2nc(-c3ccccc3)cc(C(F)(F)F)n2)CC1 (stereo not given)	11	-30	5	12	30*
COc1cc(CNc2ccc(CNc3ncn[nH]3)cc2)ccc1OCc1ccccc1	12	-3	6	8	5
O=C(Cn1nc(-c2ccc3c(c2)OCCO3)ccc1=O)Nc1ccc(-n2cnnn2)cc1	15	10	0	10	29*
O=C(CCN1C(=O)S/C(=C\c2ccccc2)C1=O)N1CCOCC1	56*	-8	4	-14	-8
COc1ccc(-c2cc(C(=O)Nc3c(C)n(C)n(-c4ccccc4)c3=O)c3ccccc3n2)cc1OC	6	-15	17	55*	-11
COc1ccccc1N(C)S(=O)(=O)c1ccc(C(=O)Nc2ccc3nc(C)sc3c2)cc1	15	3	7	43	-23
Cc1cc(Cl)ccc1N=c1ssnc1Cl	26	-6	42*	29	-2
COc1cc2c(cc1OC)CN(C(=O)c1ccc([N+](=O)[O-])o1)CC2	46*	-23	1	-13	-19
Cc1ccc(CN(Cc2ccccc2)C(=S)Nc2ccccc2C)o1	14	-27	0	-20	-26
CCn1c(SCC(=O)Nc2nc(-c3ccc(C)cc3)cs2)nnc1-c1ccccc1O	56	36	7	35	33*
C=CCN=C1NC(c2ccccc2C(F)(F)F)C(C(=O)OC)=C(C)N1Cc1ccccc1C(F)(F)F (stereo not given)	nt	nt	-2	-10	nt
CC1=CC(C)(C)N(S(=O)(=O)c2ccc(C)cc2)c2cc(C)ccc21	18	1	1	39	49*
CC(=O)c1ccc(N2CCN(C(=O)c3ccc(C(=O)c4ccccc4)cc3)CC2)cc1	5	7	3	34	-12
O=[N+]([O-])c1ccccc1N/N=C\c1ccccc1Cl	14	-9	13	-5	-5
COc1ccccc1N1CCN(C(=O)c2cc(S(=O)(=O)N3CCOCC3)ccc2C)CC1	nt	nt	4	-5	nt
O=C(c1cc(=O)[nH]c2ccccc12)N1CCN(S(=O)(=O)c2ccc(Cl)cc2)CC1	5	-2	30	59*	-13
Cc1occc(=O)c1OC(=O)Nc1ccc(Cl)c(Cl)c1	14	36	14	1	70*
N#Cc1ccccc1S(=O)(=O)N1CCN(CC(=O)Nc2ccnn2C2CCCC2)CC1	nt	nt	7	-9	nt
O=C(CN1CCOCC1)Nc1nc2ccc(F)cc2s1	-1	-7	1	18	-10
COc1ccc(CC(=O)NCc2n[nH]c(=S)n2-c2ccccc2OC)cc1	21	-21	-1	33	10
Cc1cc(C)c(NC(=O)COC(=O)COc2ccc3c(C)cc(=O)oc3c2)c(Cl)c1	3	-20	-2	-18	-11
COc1ccc(-c2nn(Cc3ccccc3)cc2C(=O)N2CCN(c3ncccn3)CC2)cc1OC	-1	-4	8	-20	-27
COC(=O)Nc1ccc(S(=O)(=O)N2CCC(Cc3ccccc3)CC2)cc1	14	20	8	17	45*
O=C(CSC(=S)N1CCCC1)c1cc(Br)cc(Br)c1O	5	-14	4	16	0
